Experimental findings from ChEMBL document CHEMBL4138048, “Synthesis of substituted 2H-benzo[e]indazole-9-carboxylate as a potent antihyperglycemic agent that may act through IRS-1, Akt and GSK-3β pathways” (Medchemcomm, 2017) are described below.

Data set [1] relates to Rattus norvegicus. Briefly: Antihyperglycemic activity in albino Wistar rat assessed as reduction in blodd glucose level at 100 mg/kg, po dosed 30 mins before sucrose load and measured 30 to 120 mins post sucrose injection by glucometry. It is filed as functional, organism-based. The method, boiled down:
(§1)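 Normal albino rats given an oral sucrose load, with a single oral dose of 100 mg/kg b.wt. Blood glucose profile followed after the load, and glucose AUC taken over 0–2 h. Percent inhibition of the postprandial rise in blood glucose calculated against control. Mean % change in 5 animals per group.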

In data set [2] the test system is L6. Briefly: Stimulation of [3H]2-deoxyglucose uptake in rat L6 cells incubated for 16 hrs by scintillation counting method. It is filed as functional, cell-based. A digest of the protocol:
(§2)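 L6 myotubes incubated with the compound […]; insulin at 100 nM for 20 min served as the positive control. Uptake of ³H-2-deoxyglucose measured and expressed as fold stimulation relative to the control condition.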

The subject of data set [3] is L6. Put plainly: Stimulation of [3H]2-deoxyglucose uptake in rat L6 cells at 10 uM incubated for 16 hrs by scintillation counting method relative to untreated control. It is filed as functional. The method, boiled down:
as §2

The subject of data set [4] is HepG2. Put plainly: Stimulation of [3H]2-deoxyglucose uptake in human HepG2 cells at 10 uM incubated for 16 hrs by scintillation counting method. The data set is classed as functional, cell-based.
For data set [5], the system named is HepG2. Briefly: Inhibition of glucagon-mediated glucose release in human HepG2 cells at 10 uM incubated for 24 hrs by Amplex red glucose/glucose oxidase assay. The data set is classed as functional, cell-based.
The subject of data set [6] is L6. Put plainly: Cytotoxicity in rat L6 cells assessed as reduction in cell viability at 1 to 50 uM by MTT assay. The conditions noted are these: l6, 50 µM. The data set is classed as cell-based.
In data set [7] the test system is Rattus norvegicus. Put plainly: Antihyperglycemic activity in albino Wistar rat assessed as inhibition of postprandial hyperglycemia at 100 mg/kg, po dosed 30 mins before sucrose load and measured 30 to 120 mins post sucrose injection by glucometry. It is filed as functional. The method, boiled down: as §1
The test system of data set [8] is Rattus norvegicus. Put plainly: Antihyperglycemic activity in Sprague-Dawley rat model of STZ-induced diabetes assessed as improvement on glucose tolerance at 100 mg/kg, po dosed 30 mins before sucrose load and measured after 5 hrs post sucrose load by glucometry. The data set is classed as functional. The method, boiled down: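 Sucrose-challenged streptozotocin-induced diabetic rats, single oral dose of 100 mg/kg b.wt. Blood glucose profile followed after sucrose load, and glucose AUC taken over 0–24 h. Percent improvement in glucose tolerance calculated at 5 h post sucrose load. Values are mean % change in 5 animals per group, compared with control.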

Data set [9] has as its system Mus musculus. Put plainly: Antihyperglycemic activity in db/db mouse assessed as reduction in blood glucose level at 30 mg/kg, po qd and measured on day 7 by oral glucose tolerance test. The data set is classed as functional, organism-based. The method, boiled down: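 Type 2 diabetic db/db mice dosed orally once a day for 15 days at 3, 10 or 30 mg/kg, with pioglitazone at 10 mg/kg as standard. Blood glucose measured daily and profile compared with vehicle-treated animals. Mean % change in 5 animals per group.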

Data set [10] has as its system Mus musculus. Put plainly: Toxicity in db/db mouse assessed as effect on body weight level at 3 to 30 mg/kg, po qd for 15 days by oral glucose tolerance test. It is filed as organism-based. The conditions noted are these: in vivo, 360 h.
Data set [11] concerns Mus musculus. Briefly: Antihyperglycemic activity in db/db mouse assessed as improvement on glucose tolerance by measuring blood glucose AUC level at 3 mg/kg, po qd for 10 days by oral glucose tolerance test. The data set is classed as functional. The method, boiled down:
(§3)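 db/db mice dosed orally once daily for 15 consecutive days at 3, 10 or 30 mg/kg, with vehicle controls and pioglitazone at 10 mg/kg. Oral glucose tolerance tests on day 10 and day 15. Overall improvement in glucose tolerance calculated against vehicle control. Mean % change in 5 animals per group.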

Data set [12] has as its system Mus musculus. Briefly: Antihyperglycemic activity in db/db mouse assessed as improvement on glucose tolerance by measuring blood glucose AUC level at 10 mg/kg, po qd for 10 days by oral glucose tolerance test. It is filed as functional. A digest of the protocol: as §3
Data set [13] deals with Mus musculus. Put plainly: Antihyperglycemic activity in db/db mouse assessed as improvement on glucose tolerance by measuring blood glucose AUC level at 10 mg/kg, po qd for 15 days by oral glucose tolerance test. It is filed as functional. A digest of the protocol:
as §3

Data set [14] deals with Mus musculus. Put plainly: Antihyperglycemic activity in db/db mouse assessed as reduction in fasting blood glucose level at 3 to 30 mg/kg, po qd for 15 days. It is filed as functional, organism-based. A digest of the protocol: (§4)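 db/db mice given 3, 10 or 30 mg/kg orally once a day for 15 consecutive days, alongside vehicle controls. Serum triglyceride, total cholesterol, HDL-C and insulin measured, along with fasting blood glucose. Expressed as mean % change in 5 animals per group versus control.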

Data set [15] concerns Mus musculus. Put plainly: Antihyperglycemic activity in db/db mouse assessed as reduction in triglyceride level at 10 mg/kg, po qd for 15 days. It is filed as functional. Also noted: scale not given: the % may be the effect or the level left. The method, boiled down: as §4
The test system of data set [16] is Mus musculus. Briefly: Antihyperglycemic activity in db/db mouse assessed as reduction in cholesterol level at 3 mg/kg, po qd for 15 days. The data set is classed as functional. Also noted: scale not given: the % may be the effect or the level left. A digest of the protocol: as §4
In data set [17] the test system is Mus musculus. Briefly: Antihyperglycemic activity in db/db mouse assessed as reduction in cholesterol level at 30 mg/kg, po qd for 15 days. It is filed as functional. Also noted: scale not given: the % may be the effect or the level left. The method, boiled down:
as §4

Data set [18] relates to Mus musculus. Put plainly: Antihyperglycemic activity in db/db mouse assessed as increase in HDL-C level at 3 mg/kg, po qd for 15 days. The data set is classed as functional. A digest of the protocol: as §4
The subject of data set [19] is Mus musculus. Put plainly: Antihyperglycemic activity in db/db mouse assessed as reduction in fasting blood glucose level at 10 mg/kg, po qd for 15 days. The data set is classed as functional. Also noted: scale not given: the % may be the effect or the level left. The method, boiled down:
as §4

Data set [20] relates to Mus musculus. Put plainly: Antihyperglycemic activity in db/db mouse assessed as reduction in insulin level at 3 mg/kg, po qd for 15 days. The data set is classed as functional. Also noted: scale not given: the % may be the effect or the level left. The method, boiled down: as §4
Data set [21] relates to Mus musculus. Put plainly: Antihyperglycemic activity in db/db mouse assessed as reduction in insulin level at 30 mg/kg, po qd for 15 days. It is filed as functional. Also noted: scale not given: the % may be the effect or the level left. The method, boiled down: as §4
The target in data set [22] is T1, Tyrosine-protein phosphatase non-receptor type 1 (Rattus norvegicus) (UniProt P20417).
T1 sequence (whole entry): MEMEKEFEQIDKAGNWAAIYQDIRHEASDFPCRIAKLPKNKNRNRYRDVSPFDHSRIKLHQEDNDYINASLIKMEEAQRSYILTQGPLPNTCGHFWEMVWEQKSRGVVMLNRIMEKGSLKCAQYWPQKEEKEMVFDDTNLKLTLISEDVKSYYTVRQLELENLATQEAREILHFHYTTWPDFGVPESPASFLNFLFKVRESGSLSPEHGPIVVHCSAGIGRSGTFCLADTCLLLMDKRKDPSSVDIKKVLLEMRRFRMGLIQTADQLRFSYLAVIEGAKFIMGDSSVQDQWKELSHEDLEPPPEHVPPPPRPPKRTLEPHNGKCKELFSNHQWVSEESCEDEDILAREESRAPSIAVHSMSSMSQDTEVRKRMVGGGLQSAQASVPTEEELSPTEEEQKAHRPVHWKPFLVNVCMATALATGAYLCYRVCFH
Briefly: Inhibition of PTP1B in rat L6 cells assessed as increase in insulin-stimulated IRS1 tyrosine phosphorylation pre-incubated for 16 hrs before insulin stimulation for 10 mins by Western blot method. It is filed as cell-based. A digest of the protocol:
(§5)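 L6 myotubes treated for 16 h with the compound at the indicated concentrations, then stimulated with insulin (100 nM) for 10 min. Cells lysed and analysed by western blot. Densitometry of p-IRS-1, p-AKT and p-GSK, each relative to its total form. Compared with control and with insulin-treated control.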

The target in data set [23] is T1, Tyrosine-protein phosphatase non-receptor type 1 (Rattus norvegicus). Briefly: Inhibition of PTP1B in rat L6 cells assessed as increase in insulin-stimulated Akt Ser473 phosphorylation at 10 to 25 uM pre-incubated for 16 hrs before insulin stimulation for 10 mins by Western blot method. The data set is classed as cell-based. The method, boiled down:
as §5

Molecules are shown by their SMILES. Calls of active or inactive are those of the source. The calls are words filed in the database; no cut-off is given here.

Regarding `COC(=O)c1c(SC)cc(-c2ccc(C)cc2)c2c1-c1cn(-c3ccccc3)nc1CC2`, the result in data set [1], in [4] and in data set [9] was Active. The Activity entry was “Dose-dependent effect” in [2]; “Non-Toxic” in data set [6]; 23.1% in data set [8]; “Non-Toxic” in data set [10]; 7.84% in [11]; 13.9% in [12]. The Activity in data set [13] was 20.1%; in data set [14], “Dose-dependent effect”; in data set [15], 13.2%; in [16] it was 11.5%; in data set [17], 22.7%; in [18], 6.27%. For the same compound, the Activity in data set [19] worked out at 14.1%; in [20], 6.57%; in data set [21], 30.5%. The “fold change (FC)” value in data set [3] is 2. The inhibition result in [5] and in [23] was “Active” throughout. Also, the inhibition in vivo at 100 mg/kg in data set [7] worked out at 35.8%. The inhibition result in data set [22] is “Dose-dependent effect”.
